Calls of active or inactive are those of the source. No cut-off for these calls is given here.
What was measured:
[1] = molecular target: T1, Aminodeoxyfutalosine synthase (Thermus thermophilus (strain HB8 / ATCC 27634 / DSM 579), UniProt Q5SK48); assay: Inhibition of N-terminal His6-tagged Thermus thermophilus HB8 MqnE expressed in Escherichia coli BL21 (DE3) co-expressing [4Fe-4S]2+ cluster using 3-(1-carboxyvinyloxy)benzoic acid as substrate preincubated for 15 mins in presence of SAM and substrate followed by Ti(3+)citrate addition and measured by discontinuous HPLC analysis
T1 sequence (Q5SK48 whole entry): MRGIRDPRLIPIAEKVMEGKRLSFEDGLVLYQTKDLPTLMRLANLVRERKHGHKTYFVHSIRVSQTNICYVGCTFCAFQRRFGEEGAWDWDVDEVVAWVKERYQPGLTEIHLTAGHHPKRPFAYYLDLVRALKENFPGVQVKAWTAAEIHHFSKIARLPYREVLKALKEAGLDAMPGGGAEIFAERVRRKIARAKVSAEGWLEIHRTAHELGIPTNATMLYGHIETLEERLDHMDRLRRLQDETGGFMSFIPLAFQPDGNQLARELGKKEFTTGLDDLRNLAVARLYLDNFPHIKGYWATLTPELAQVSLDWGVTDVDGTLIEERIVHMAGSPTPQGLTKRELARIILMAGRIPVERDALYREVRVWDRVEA
Method in brief: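 [4Fe-4S]2+-reconstituted T. thermophilus MqnE preincubated with a range of inhibitor concentrations plus excess SAM and substrate 1. Reaction started by reducing the enzyme with Ti(III) citrate. Aminofutalosine formation followed by discontinuous HPLC. Normalized relative initial rates plotted against inhibitor concentration to give IC50. Where IC50 fell within 5-fold of enzyme concentration, Ki fitted with the Morrison tight-binding equation.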

[2] = molecular target: T2, Aminodeoxyfutalosine synthase (Thermus thermophilus (strain HB8 / ATCC 27634 / DSM 579)) (UniProt Q5SK48); assay: Reversible inhibition of N-terminal His6-tagged Thermus thermophilus HB8 MqnE expressed in Escherichia coli BL21 (DE3) co-expressing [4Fe-4S]2+ cluster assessed as restoration of enzyme activity at 2 mM using 3-(1-carboxyvinyloxy)benzoic acid as substrate preincubated for 1 hr in presence of SAM, substrate and Ti(3+)citrate followed by compound washout and subsequent addition of SAM, substrate and Ti(3+)citrate measured after 1 hr by HPLC analysis
T2 sequence (whole entry): T1 sequence (Q5SK48 whole entry)
Method in brief: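 Reversibility test: MqnE preincubated with inhibitor for 1 h, inhibitor then removed by gel filtration, and enzyme activity compared for restoration.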

[3] = Antibacterial activity against Campylobacter jejuni ATCC 33560 AS-83-79 measured after 16.4 hrs; type: functional, Campylobacter jejuni subsp. jejuni
Method in brief: (§1)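 Bacterial growth inhibition measured by 96-well plate liquid culture. IC50 values taken as reported for each organism.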

Helicobacter pylori = assay: Antibacterial activity against Helicobacter pylori 26695 ATCC 700392 measured after 72 hrs; type: functional, organism-based; settings: 26695 ATCC 700392, 72 h; method in brief: as §1

IC50 [3] [µM]	IC50 (Helicobacter pylori) [µM]	SMILES	IC50 [1] [µM]	Ki [1] [µM]	inhibition [2]
83.3	16.1	Nc1ncnc2c1ncn2[C@@H]1O[C@H](CCC(Cc2cccc(C(=O)O)c2)C(=O)O)[C@@H](O)[C@H]1O (some centres not stated)	839	–	–
1.9	0.26	CN[C@@H]1[C@@H](O)[C@@H](O[C@@H]2[C@@H](O)[C@H](O[C@H]3O[C@H]([C@@H](C)N)CC[C@H]3N)[C@@H](N)C[C@H]2N)OC[C@]1(C)O [GENTAMICIN C2]	–	–	–
1.4	0.012	CCCCSC[C@H]1CN(Cc2c[nH]c3c(N)ncnc23)C[C@@H]1O	–	–	–

SMILES	IC50 [3] [µM]	IC50 (Helicobacter pylori) [µM]	IC50 [1] [µM]	Ki [1] [µM]	inhibition [2]
C=C(Cc1cccc(C(=O)O)c1)C(=O)O	13.6	1.8	38.7	3.1	Active

Source: ChEMBL document CHEMBL4400579, “Antibacterial Strategy against H. pylori: Inhibition of the Radical SAM Enzyme MqnE in Menaquinone Biosynthesis” (ACS Med Chem Lett, 2019)
